Results on one compound are retold here after BindingDB's records for doi:10.1021/jm980077m (New York University Medical Center, 1998).

“And” between values parts separate entries of the source, which are not always exact repeats. Equal entries are not always repeated.

For the test, the target named is T1, Alpha-1D adrenergic receptor (Homo sapiens, UniProt P25100).
T1 sequence (P25100 whole entry): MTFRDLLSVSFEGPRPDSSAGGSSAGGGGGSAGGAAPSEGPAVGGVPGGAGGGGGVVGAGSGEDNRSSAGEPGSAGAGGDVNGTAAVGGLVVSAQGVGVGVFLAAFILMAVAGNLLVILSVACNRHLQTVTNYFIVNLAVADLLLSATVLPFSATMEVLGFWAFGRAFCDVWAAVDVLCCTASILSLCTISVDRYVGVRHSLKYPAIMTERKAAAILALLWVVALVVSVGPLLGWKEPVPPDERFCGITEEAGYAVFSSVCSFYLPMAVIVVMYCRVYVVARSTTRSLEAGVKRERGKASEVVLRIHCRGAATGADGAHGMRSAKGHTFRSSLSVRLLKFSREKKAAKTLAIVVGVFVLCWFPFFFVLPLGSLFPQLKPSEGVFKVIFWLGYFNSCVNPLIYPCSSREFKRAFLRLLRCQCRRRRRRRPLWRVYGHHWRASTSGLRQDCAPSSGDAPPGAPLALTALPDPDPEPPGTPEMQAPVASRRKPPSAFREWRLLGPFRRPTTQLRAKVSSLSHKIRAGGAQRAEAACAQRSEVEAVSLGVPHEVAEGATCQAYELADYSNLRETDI
Description: Binding affinity determined by displacement of [3H]prazosin from alpha-1D adrenergic receptor. The method, boiled down: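 Radioligand displacement binding with [3H]prazosin at the alpha-1d adrenoceptor. Incubation ran 30 min, with 4 h used for one earlier reference compound. Results were expressed as pKi.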
(Displacement assays read how much labelled ligand stays bound in the presence of the test substance.)

As a reminder, the Ki is a measure of affinity in units of concentration, obtained from inhibition or displacement. A high value points to weaker binding. On to `CC1=NC(C)=C(C(=O)NCCCN2CCC(c3ccccc3)(c3ccccc3)CC2)C(c2ccc([N+](=O)[O-])cc2)C1C(N)=O` (stereo unspecified) [2,6-Dimethyl-4-(4-nitro-phenyl)-1,4-dihydro-pyridine-3,5-dicarboxylic acid 3-amide 5-{[3-(4,4-diphenyl-piperidin-1-yl)-propyl]-amide}], for which the inhibitory constant (Ki) is 224 nM and 223 nM.
